Compound activity (PubChem BioAssay)
hERG protect – hERG (human) protection from proarrhythmic block; Q12809; CHO-hERG, FluxOR thallium flux, dofetilide IC70 present; activation (rescue from dofetilide block), less the hit threshold, % at 10 µM; hit rate 0.51% among 310,000; AID 1511;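 active = activation above the mean of controls blocked by dofetilide plus 5 SD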;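 note: thallium influx through hERG after potassium depolarization seen as dye fluorescence rise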
KCNQ1 act – potentiates or activates the human KCNQ1 potassium channel | P51787 | CHO-K1 KCNQ1, thallium flux FluxOR fluorescence; hits give high values | B-score at 10 µM | hit rate 0.35% among 310,000;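 active = fluorescence ratio B-score, a plate-corrected score, at least three library SD, with initial intensity B-score within 5 SD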
Target sequence (P51787 whole entry, looked up): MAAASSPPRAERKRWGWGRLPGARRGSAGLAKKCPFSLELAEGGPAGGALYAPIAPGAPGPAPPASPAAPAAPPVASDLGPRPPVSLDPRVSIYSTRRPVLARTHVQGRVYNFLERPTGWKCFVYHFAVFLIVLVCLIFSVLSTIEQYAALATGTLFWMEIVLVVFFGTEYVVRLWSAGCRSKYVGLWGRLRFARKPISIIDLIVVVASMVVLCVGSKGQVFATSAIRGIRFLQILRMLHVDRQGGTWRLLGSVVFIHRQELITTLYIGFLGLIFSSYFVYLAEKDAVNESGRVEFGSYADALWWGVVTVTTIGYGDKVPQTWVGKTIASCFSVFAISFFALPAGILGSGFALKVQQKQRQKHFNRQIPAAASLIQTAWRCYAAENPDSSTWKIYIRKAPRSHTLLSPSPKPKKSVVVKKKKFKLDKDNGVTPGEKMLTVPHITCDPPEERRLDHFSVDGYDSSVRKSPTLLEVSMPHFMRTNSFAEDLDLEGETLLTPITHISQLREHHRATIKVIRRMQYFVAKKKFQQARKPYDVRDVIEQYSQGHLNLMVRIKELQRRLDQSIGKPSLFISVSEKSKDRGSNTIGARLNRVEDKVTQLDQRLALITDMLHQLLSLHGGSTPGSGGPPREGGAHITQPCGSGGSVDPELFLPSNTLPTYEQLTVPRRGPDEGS
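Doses: Single concentration per compound, DMSO matched to controls | Test system: KCNQ1-transfected CHO-K1 cells | Timing: 90 min dye loading and 20 min compound exposure, both at room temperature | Measured by: Kinetic FluxOR thallium fluorescence, 10-s 1-Hz baseline, 110-s post-stimulus read | Medium: Assay buffer with matched DMSO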
KCNK3 block – human KCNK3 channel inhibition, primary screen | O14649 | B-score at 10 µM | hit rate 0.84% among 340,000 | AID 602410 | CHO-KCNK3 thallium flux, FluxOR fluorescence; hits give low values;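 active = B-score under library mean minus 4 SD, starting fluorescence ratio at most library mean plus 5 SD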;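 note: more negative B-score means stronger inhibition of thallium flux through KCNK3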
KCNQ1 block – blocks the human KCNQ1 potassium channel. P51787. CHO-K1 KCNQ1, FluxOR thallium flux fluorescence; hits give high values. B-score at 10 µM. hit rate 1.3% among 310,000;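 active = compounds whose thallium flux B-score, printed positive for inhibition, exceeds three library SD while starting fluorescence stays within three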;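 note: channel opened by potassium depolarization with thallium stimulus after 20 min compound exposure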
KCNK9 inh – blocks the human KCNK9 two-pore domain potassium channel. Q9NPC2. HEK293 KCNK9, FluxOR thallium flux fluorescence; hits give low values. B-score at 10 µM. hit rate 1.2% among 310,000;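 active = ratio B-score over 3 SD below the library mean, with starting fluorescence within 5 SD of its mean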;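 note: negative B-score means less thallium flux so channel inhibition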
PHOSPHO1 block – blocks human PHOSPHO1 phosphatase activity. inhibition, % at 13.3 µM. Q8TCT1. hit rate 1.1% among 290,000. recombinant PHOSPHO1, absorbance phosphatase assay; in the data active = inhibition above about 60%
KCNK3 inh conf – human KCNK3 channel inhibition, confirmation assay; shares compounds with KCNK3 block; hit rate 99% among 2,400; ratio percent of control, % at 10 µM; CHO-KCNK3 thallium flux, FluxOR fluorescence; 0% buffer, 100% carvedilol maximal block;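 active = ratio percent of control, averaged over triplicates, above buffer control mean plus 5 SD, cut at about 64% in these data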;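 note: ratio is the fluorescence rise from min to max over baseline after thallium stimulus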
KCNK3 noninduced – activity in cells without induced KCNK3 expression | shares compounds with KCNK3 block | thallium flux ratio (lower = more inhibition) at 10 µM | non-induced KCNK3 parental cells, FluxOR thallium flux; hits give low values | hit rate 40% among 2,400;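 active = thallium flux ratio, averaged over three wells, more than 5 SD below the buffer control mean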;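 note: host cells are CHO cells without KCNK3 induction; ratio is peak minus trough fluorescence over baseline then normalized to buffer controls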
* = called active by the depositor; i = inactive; x = no result given. This is a sample that favours compounds with a hit; in the whole collection about 4% have one here.

SMILES	hERG protect	KCNQ1 act	KCNK3 block	KCNQ1 block	KCNK9 inh	PHOSPHO1 block	KCNK3 inh conf	KCNK3 noninduced
Cc1ccccc1OCC(O)Cn1c2ccccc2c2ccccc21 (configuration not stated)	-5	i	-9.7*	i	-6.7*	12	131*	0.13*
CCCCn1nnnc1SCC(=O)c1ccc(C)c(C)c1	-6	i	i	i	i	-8	x	x
CC(Oc1ccc(C(=O)NC2CCCCC2)cc1)C(=O)O (configuration not stated)	-14	i	i	i	i	-32	x	x
CCOCCCNC(=S)N1CCCN(c2nc3c(C)c(C)ccc3cc2C#N)CC1	-13	i	i	i	i	-10	x	x
O=C(COc1ccccc1)OCc1cc2ccccc2[nH]c1=O	1	i	i	i	i	1	x	x
CCCOP(=O)(OCCC)C(Nc1ccc(C(C)C)cc1)c1ccc([N+](=O)[O-])cc1 (configuration not stated)	-16	i	-8.8*	i	i	4	118*	0.16*
CCCn1c(=O)c(C(=O)Nc2ccccc2C(=O)OC)c(O)c2ccccc21	-3	i	-9.6*	i	i	-42	98*	i
COc1ccc(S(=O)(=O)N2CCc3ccccc32)cc1C(=O)NCc1ccco1	x	x	i	x	x	x	x	x
Cc1ccc(C(=O)Nc2ccc(N3CCOCC3)nc2)cc1	-10	i	i	i	i	50	x	x
Fc1ccc(CNC(=S)NCc2cccc(Cl)c2)cc1	-20	i	-9.4*	i	i	4	113*	i
COc1ccc(/C=C2\SC(=S)NC2=O)cc1OS(=O)(=O)c1ccc(NC(C)=O)cc1	-26	i	-10*	13*	i	-20	124*	i
CCN1/C(=C\C(=S)Nc2ccccc2)Sc2ccccc21	-14	i	-9.8*	i	i	17	110*	i
COc1ccccc1N1CCN(C(c2cccs2)C(C)NS(=O)(=O)c2ccccc2)CC1 (configuration not stated)	-14	i	-9.6*	6*	i	18	96*	i
Cn1cc(-c2cc(C(=O)O)on2)cn1	-11	i	i	i	i	19	x	x
COc1ccc(OC)c(-c2csc(NC(=O)C3COc4ccccc4O3)n2)c1 (configuration not stated)	-8	i	-9.1*	i	i	-8	105*	0.16*
COC(=O)C1=C(C)N(C)C(C)=C(C(=O)OC)C1c1ccc(F)c(Br)c1	-14	i	-9.1*	i	i	11	110*	i
CCOc1ccccc1NC(=O)CCC(=O)Nc1ccccc1OCC	-5	i	i	i	i	19	x	x
Cc1ccc(NC(=O)c2cc(C(C)(C)C)nn2Cc2ccccc2)cc1	-17	i	-16*	i	i	33	148*	i
COc1ccc(-c2csc(N(CC3CCCO3)C(=O)c3ccccc3)n2)cc1 (configuration not stated)	-10	i	-8.9*	i	i	24	89*	i
O=[N+]([O-])c1cccc(N=NN(CCO)c2cccc([N+](=O)[O-])c2)c1	-6	i	i	i	i	10	x	x
Nc1ncnc2c1c(-c1ccc(Oc3ccccc3)cc1)cn2C1CCCC1	x	x	-12*	x	x	x	115*	i
COC(=O)c1sc(NC(=S)NC(=O)c2ccc(F)cc2)nc1C	-4	i	x	i	i	-15	x	x
COc1ccc(NC(=O)COC(=O)c2c3c(nc4ccccc24)CCCC3)cc1Cl	-6	i	-9.1*	i	-9.7*	-62	120*	0.15*
CCOC(=O)C1(C)/C(=N/Nc2ccccc2OC)C(=O)C(=O)N1c1ccccc1 (configuration not stated)	-14	i	i	i	i	2	x	x
C/C(=N/NC(=O)c1cc2ccccc2cc1O)C1C(=O)c2ccccc2C1=O	-16	i	i	i	i	18	x	x
SMILES	hERG protect	KCNQ1 act	KCNK3 block	KCNQ1 block	KCNK9 inh	PHOSPHO1 block	KCNK3 inh conf	KCNK3 noninduced
CCn1c2ccccc2c2cc(NC(=O)c3ccc(Br)o3)ccc21	-10	i	-11*	i	i	-3	116*	i
Cc1sc2ncnc(N3CCC(C(=O)Oc4cccc(Cl)c4Cl)CC3)c2c1C	-1	i	-9.1*	i	-8.1*	28	96*	i
CCCCn1c(N)c(-c2nc3ccccc3s2)c2c([N+](=O)[O-])nn(CC)c(=O)c21	-6	i	-11*	i	i	0	122*	0.13*
Cc1ccc(C(=O)CC2(O)C(=O)N(C)c3ccc(Br)cc32)c(C)c1 (configuration not stated)	1	i	-9.6*	i	i	-2	93*	i
O=c1cc(CN2CCN(C/C=C/c3ccccc3)CC2)c2cc(O)ccc2o1	-19	i	i	i	i	17	x	x
O=C(COC(=O)c1cc(-c2ccccc2Cl)nc2ccccc12)Nc1ncc(C(F)(F)F)cc1Cl	-6	i	i	i	i	-6	x	x
O=C(c1ccc(-c2ccccc2)cc1)N1CCN(c2ccccc2F)CC1	-9	i	-9.2*	i	i	14	108*	i
O=C(CSc1nc2ccccc2c(=O)n1Cc1ccco1)c1ccc(F)cc1	-10	i	-9.6*	i	i	3	112*	i
CCOC(=O)c1c(NC(=O)CSc2nnc(CNc3ccc(Cl)cc3)o2)sc(C)c1C	-12	i	-9.6*	i	i	-8	90*	i
CCC(=O)Nc1ccccc1C(=O)OCc1ccc(C(=O)c2ccccc2)cc1	-14	i	-9.3*	i	i	12	98*	i
COc1ccc(C)cc1NC(=O)C(Sc1nnc(-c2cccs2)o1)c1ccccc1 (configuration not stated)	-4	i	i	i	i	-9	x	x
CC1CC(C)(C)N(C(=O)CSc2ccc(-c3ccc(F)cc3)nn2)c2ccccc21 (configuration not stated)	-10	i	-12*	7*	i	16	112*	0.15*
O=C(NCCn1cc(SCc2ccccc2)c2ccccc21)c1ccccc1F	-23	i	-15*	8*	i	-14	124*	0.15*
CCCCCCOC(=O)C(C#N)c1nc2ccccc2nc1N1CCOCC1 (configuration not stated)	-20	i	i	i	i	0	x	x
C=CCNC(=O)c1ccccc1NC(=O)C1COc2ccccc2O1 (configuration not stated)	-8	i	i	i	i	49	x	x
